# Measured values taken from article PMC4561054 (Drugs in R&D, 2015).
# “And” between values parts separate entries of the source, which are not always exact repeats. Equal values may be shown once. “Also recorded” adds a separate entry of the source. Read-outs that look alike come from different tables or passages of the source.
# Assays:
# [1] = cited from earlier work
# [2] = cited from earlier work; remark: listed apart in the source
# [3] = cited from earlier work; remark: listed apart in the source
# HCV genotype 1 [4] = conditions: treatment-naïve patients, simeprevir plus ribavirin and pegylated interferon, cited from earlier work
# [5] = Safety and tolerability, Study 2; format: in vivo, human
# Method in brief: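 Non-HCV-infected adults (18–70 y). Severe renal impairment group had MDRD eGFR ≤29 mL/min/1.73 m2 and no dialysis. Controls had eGFR ≥80 and were matched for sex, race, age and BMI. All took 150 mg test compound orally daily, fed, for 7 days. Subject-reported AEs recorded; hematology/biochemistry on Days 1, 3, 5, 7 and 8; urinalysis and ECG on Days 1 and 7.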
# HCV genotype 1 [6] = conditions: COSMOS; simeprevir plus sofosbuvir with or without ribavirin; cited from earlier work
# [7] = Safety evaluation, Study 1; format: in vivo, human
# Method in brief: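 Six healthy male nonsmokers (18–55 y) given one oral 200-mg dose of radiolabelled test compound in polyethylene glycol 400, fed. Safety covered subject-reported AEs, hematology, biochemistry, coagulation, urinalysis and electrocardiogram. Descriptive statistics only.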
# [8] = 14C-simeprevir mass balance study; format: in vivo, human; conditions: as summarised in Discussion
# Method in brief: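 Healthy adult males (18–55 y, BMI 18.0–30.0 kg/m2, nonsmokers). Single oral 200-mg dose of 14C-labelled plus unlabelled test compound in polyethylene glycol 400, fed, 1.85 MBq total. Urine pooled at 0–8, 8–16, 16–24, 24–36 and 36–48 h, then every 24 h. Every stool collected until ≥Day 8, <2 % of dose excreted per 24 h, and ≥7 stools. Radioactivity read by […] and expressed as % of dose; six subjects.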
# [9] = preclinical studies; cited from earlier work
# [10] = format: in vivo, human; conditions: for half-life: both, human, plasma, oral, 150 mg, Mean half-life
# Method in brief: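 Severe renal impairment (eGFR ≤29 mL/min/1.73 m2) versus matched normal-function subjects (eGFR ≥80), n = 8 each. Oral 150 mg test compound capsule daily, fed, for 7 days; Day 7 dose given after ≥10-h fast plus standard breakfast. Plasma drawn pre-dose Days 5–6 and on Day 7 at 0–72 h; LC-MS/MS. Noncompartmental Cmin, Cmax and AUC24 taken on log scale. Linear mixed-effects model gave LS means and 90 % CI of group difference.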
# plasma proteins = experiment: Unbound simeprevir in plasma; format: in vitro ADME, human
# Method in brief: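 Subjects with severe renal impairment or matched normal renal function, given 150 mg test compound orally daily for 7 days. Blood drawn pre-dose and 4 h post-dose. Unbound concentration measured by dialysis, then liquid scintillation counting of spiked tritiated test compound. Mean and SD reported per time point, plus fraction unbound.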
# [11] = 14C-daclatasvir excretion study
# [12] = moderate to severe renal impairment vs healthy, single 400-mg dose
# [13] = renal impairment group, treatment phase
# [14] = subject with rhabdomyolysis (also on high-dose fenofibrate), Day 9
# [15] = whole study period, six healthy subjects
smiles,measurement,setting,value
COC(=O)N[C@H](C(=O)N1CCC[C@H]1c1nc(-c2ccc(-c3ccc(-c4c[nH]c([C@@H]5CCCN5C(=O)[C@@H](NC(=O)OC)C(C)C)n4)cc3)cc2)c[nH]1)C(C)C [daclatasvir],Increase in AUCinf,[1]; ESRD,~51%
same,Increase in AUCinf,[1]; moderate renal impairment,approximately 18%
same,Increase in AUCinf,[1]; severe renal impairment,~39%
same,Recovery from the feces,[2]; [11],88%
same,Total radioactivity dose eliminated in urine,[2]; [11],6.6%
same,Renal excretion,[2],< 10%
NC(=O)c1ncn([C@@H]2O[C@H](CO)[C@@H](O)[C@H]2O)n1 [ribavirin],Decrease in apparent clearance,[1]; [12],50–75%
same,Increase in AUC,[1]; [12],two- to three-fold increase
same,Radioactivity excreted in the urine,[2]; 600-mg 14C-ribavirin dose,61%
COc1ccc2c(O[C@@H]3C[C@H]4C(=O)N[C@]5(C(=O)NS(=O)(=O)C6CC6)C[C@H]5/C=C\CCCCN(C)C(=O)[C@@H]4C3)cc(-c3nc(C(C)C)cs3)nc2c1C [simeprevir],half-life,[3]; HCV-infected subjects with normal renal function,41 h
same,AUC (range of concentrations observed in phase III studies),[3]; HCV-infected subjects without renal impairment,"4848–449,185 ng·h/mL"
same,Concentrations in subjects with HCV infection compared with non-HCV-infected subjects,[3],two- to three-fold higher
same,SVR rate,HCV genotype 1 [4]; QUEST-1,80%
same,SVR rate,HCV genotype 1 [4]; QUEST-2,81%
same,Deaths or AEs resulting in permanent premature discontinuation of simeprevir,[5]; Study 2,No deaths or AEs resulting in permanent premature discontinuation of simeprevir occurred
same,Severity of most AEs,"[5]; Study 2, both groups",grade I or II; also recorded: grade 1 or 2
same,Subjects with at least one AE,"[5]; control group, treatment phase",12.5%
same,Subjects with at least one AE,"[5]; control group, whole study period",37.5%
same,Severity of rhabdomyolysis,"[5]; one subject of renal impairment group, also receiving fenofibrate",grade 3
same,Subjects with at least one AE,[5]; [13],50%
same,Subjects with hyperbilirubinemia,[5]; [13],12.5%
same,Subjects with hypertension,[5]; [13],12.5%
same,Subjects with increased blood alkaline phosphatase,[5]; [13],12.5%
same,Subjects with myalgia,[5]; [13],12.5%
same,Subjects with rhabdomyolysis,[5]; [13],12.5%
same,Subjects with at least one AE,"[5]; renal impairment group, whole study period",50%
same,Relatedness of rhabdomyolysis and myalgia (investigator),"[5]; same subject, also taking high-dose fenofibrate",probably related to simeprevir
same,Creatine kinase level,[5]; [14],96.76 μkat/L
same,Creatine kinase muscle brain fraction levels,[5]; [14],20.84 µg/L and 19.45 µg/L
same,Myoglobin levels,[5]; [14],1200 µg/L and 1475 µg/L and 1476 µg/L
same,SVR rates,HCV genotype 1 [6],92–94%
same,Deaths or AEs resulting in permanent premature discontinuation,[7]; Study 1,No deaths or AEs resulting in permanent premature discontinuation from the study occurred
same,"Dry mouth, subjects",[7]; [15],one subject
same,"Increased ALT and AST levels, subjects",[7]; [15],two subjects
same,"Prolonged aPTT, subjects",[7]; [15],two subjects
same,Subjects with at least one AE,"[7]; whole study period, six healthy subjects, single 200-mg dose",five subjects
same,14C-simeprevir excreted in the urine,[8],< 2%
same,Tissue distribution,[9],predominately distributed to the liver and intestines with low distribution (similar or less than plasma) to the kidneys
same,AUC24h higher in severe renal impairment compared with healthy subjects,"[10]; based on LS mean ratio, Day 7",62%
same,Cmax higher in severe renal impairment compared with healthy subjects,"[10]; based on LS mean ratio, Day 7",34%
same,half-life,[10]; healthy subjects,16.7 h
same,half-life,[10]; subjects with severe renal impairment,24 h
same,Mean unbound plasma concentration,"plasma proteins; matched healthy subjects, 4 h post-dose, SD 0.2574",0.2714
same,Mean unbound plasma concentration,"plasma proteins; matched healthy subjects, pre-dose, SD 0.1567",0.1142
same,Mean unbound plasma concentration,"plasma proteins; subjects with renal impairment, 4 h post-dose",0.4216 (SD 0.3319)
same,Mean unbound plasma concentration,"plasma proteins; subjects with renal impairment, pre-dose",0.2892 (SD 0.4411)
CC(C)OC(=O)[C@H](C)N[P@](=O)(OC[C@H]1O[C@@H](n2ccc(=O)[nH]c2=O)[C@](C)(F)[C@@H]1O)Oc1ccccc1 [sofosbuvir],Increase in AUCinf,"[1]; mild renal impairment vs normal renal function, single 400-mg dose",61%
same,Increase in AUCinf,"[1]; moderate renal impairment vs normal renal function, single 400-mg dose",107%
same,Increase in AUCinf,"[1]; severe renal impairment vs normal renal function, single 400-mg dose",171%
same,14C-sofosbuvir recovered from the urine,[2]; 400-mg 14C-sofosbuvir dose,80%
